One series in a line: Octanol/water partition co-efficient, log P of compound by UV-spectrophotometry-based shake-flask method.
Details: not given
The series is classed as physicochemical. In short, it runs like this: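 Shake-flask partition between octanol and water, each pre-saturated with the other phase for at least 24 h. Compound dissolved at 10 mM in water-saturated octanol; water/octanol volume ratio set from preliminary runs according to polarity. Phases centrifuged 3000 rpm, 5 min. Diluted octanol phase read by UV absorbance at λmax, absorbance kept within 0.2-1. Water concentration obtained by difference; log P from the volume ratio. Triplicates.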
In the case of `O=[N+]([O-])c1ccc(C(F)F)cc1`, the logP (usually the decadic logarithm of the partition coefficient of the neutral form, usually between octanol and water) was 2.12.

The molecule `C[S+]([O-])CCc1ccccc1` (centres undefined) came in with a logP of 0.63.

Molecule `COC(=O)c1ccccc1` [METHYL BENZOATE] showed a logP of 2.27.

Molecule `COCCc1ccccc1` showed a lipophilicity (logP) of 2.23.

`CS(=O)(=O)c1ccc([N+](=O)[O-])cc1` had a log partition coefficient (logP) of 0.61.

For the molecule `O=C1c2ccccc2C(=O)N1C(F)F`, the logP was 1.53.

`Cc1ccc(C(F)F)cc1`: the logP came out at 2.94.

Molecule `FC(F)SCCc1ccccc1` had a logP of 3.16.

The molecule `C[S+]([O-])c1ccc([N+](=O)[O-])cc1` (centres undefined) gave a log partition coefficient (logP) of 0.49.

The molecule `Cc1ccc(C#N)cc1` registered a logP of 2.

With `COc1ccc(C)cc1`, the logP is 2.67.

Molecule `O=C(OC(F)F)c1ccccc1` gave a logP of 2.66.

Take `FC(F)OCCc1ccccc1`: the lipophilicity (logP) was determined as 3.16.

`O=S(=O)(CCc1ccccc1)C(F)F` had a log partition coefficient (logP) of 1.87.

The molecule `N#Cc1ccc(C(F)F)cc1` registered a log partition coefficient (logP) of 1.75.

In turn, `Cc1ccc(Br)cc1` yielded a log partition coefficient (logP) of 2.91.

Turning to `CS(=O)(=O)CCc1ccccc1`, the logP is 0.82.

Regarding `FC(F)c1ccc(Br)cc1`, the log partition coefficient (logP) amounted to 2.78.

`O=[N+]([O-])c1ccc([S+]([O-])C(F)F)cc1` (centres undefined) displayed a lipophilicity (logP) of 1.37.

Regarding `COc1ccc(C(F)F)cc1`, the lipophilicity (logP) was 2.61.

With `[O-][S+](CCc1ccccc1)C(F)F` (centres undefined), the lipophilicity (logP) was 1.42.

On to `FC(F)c1ccccc1`, for which the lipophilicity (logP) was determined as 2.4.

As to `FC(F)CCc1ccccc1`, the logP was 3.02.

Turning to `CN1C(=O)c2ccccc2C1=O`, the logP is 1.33.

With `Cc1ccc(C)cc1` [P-XYLENE], the logP is 3.08.

Take `CSCCc1ccccc1`: the logP came out at 2.95. The logP values of the last two molecules are within 0.2 log units of each other.

`O=[N+]([O-])c1ccc(S(=O)(=O)C(F)F)cc1` came in with a logP of 1.7.

In the case of `Cc1ccc([N+](=O)[O-])cc1` [4-NITROTOLUENE], the logP turned out to be 2.35.

A short description of a further series: Lipophilicity, log P of the compound. The class given is physicochemical. The conditions noted are these: octanol/water. In a few lines:
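Shake-flask partition between mutually pre-saturated octanol and water (at least 24 h pre-saturation). Compound dissolved at 10 mM in water-saturated octanol; water/octanol volume ratio set by preliminary runs according to polarity. Phases centrifuged 3000 rpm, 5 min; diluted octanol aliquot read by UV absorbance at λmax (range 0.2-1). Water concentration obtained by difference; log P from volume ratio; triplicates.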
`CCCc1ccccc1` showed a lipophilicity (logP) of 3.7.

Values taken from ChEMBL document CHEMBL4350973, “CF2H, a Functional Group-Dependent Hydrogen-Bond Donor: Is It a More or Less Lipophilic Bioisostere of OH, SH, and CH3?” (J Med Chem, 2019).
